Results on five molecules are retold here after ChEMBL document CHEMBL1123434, “Thiazole-4-carboxamide adenine dinucleotide (TAD). Analogues stable to phosphodiesterase hydrolysis” (J Med Chem, 1986).

The test system of assay [1] is P388. In words: The influence (50 uM) on Guanine nucleotide pools of Natural P388 resistant cell lines measured as conc. of GDP. The assay is classed as functional, Mus musculus. Put shortly:
(§1)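 Log-phase P388/S (parental) or P388/R cells (TR-resistant, selected to grow in 1 mM TR) exposed 18 h to the stated concentration. Cells then washed in cold saline, extracted with cold 10% TCA and neutralized with tri-n-octylamine/freon. GMP, GDP and GTP quantified by SAX HPLC: 0.03 M ammonium phosphate pH 3.5, then gradient to 0.6 M, pH 3.8. Values as nmol/10^6 cells.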

Assay [2] relates to P388. The assay can be described thus: The influence (100 uM) on Guanine nucleotide pools of Natural P388 sensitive cell lines measured as conc. of GTP. In kind it is functional, Mus musculus. Put shortly:
as §1

The species entered for another assay is Mus musculus. The assay can be described thus: Compound was tested for its degradation by TAD-phosphodiesterase. The assay is classed as functional. Put shortly:
(§2)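 Dinucleotide incubated as substrate at 7.5 mM in 0.03 M Tris-MgCl2, pH 7.6, for 30 min with enzyme: line 1, partially purified TAD-phosphodiesterase from colon-38 carcinoma cells; line 2, snake venom phosphodiesterase. Degradation quantified by HPLC as AMP or TRMP formed, or parent dinucleotide lost, depending on substrate. Expressed relative to TAD hydrolysis set at 100%.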

In assay [3] the test system is P388. The assay can be described thus: The influence (100 uM) on Guanine nucleotide pools of Natural P388 sensitive cell lines measured as conc. of GDP. The assay is classed as functional, Mus musculus. Put shortly:
as §1

The subject of assay [4] is P388. The assay can be described thus: The influence (100 uM) on Guanine nucleotide pools of Natural P388 sensitive cell lines measured as conc. of GMP. In kind it is functional, Mus musculus. In outline:
as §1

Assay [5] concerns P388. In words: The influence (100 uM) on Guanine nucleotide pools of Natural P388 resistant cell lines measured as conc. of GTP. In kind it is functional, Mus musculus. In outline:
as §1

Assay [6] has as its system P388. The assay can be described thus: The influence (50 uM) on Guanine nucleotide pools of Natural P388 sensitive cell lines measured as conc. of GDP. The assay is classed as functional, Mus musculus. In outline:
as §1

Assay [7] has as its system P388. The assay can be described thus: The influence (50 uM) on Guanine nucleotide pools of Natural P388 sensitive cell lines measured as conc. of GMP. In kind it is functional, Mus musculus. In outline: as §1
The test system of the next assay is snake. In words: Compound was tested for its degradation by venom phosphodiesterase. In kind it is functional. In outline: as §2
Assay [8] concerns P388. The assay can be described thus: The influence (100 uM) on Guanine nucleotide pools of Natural P388 resistant cell lines measured as conc. of GDP. In kind it is functional, Mus musculus. Put shortly:
as §1

For assay [9], the system named is P388. The assay can be described thus: The influence (50 uM) on Guanine nucleotide pools of Natural P388 sensitive cell lines measured as conc. of GTP. The assay is classed as functional, Mus musculus. In outline: as §1
Assay [10] deals with P388. The assay can be described thus: The cytotoxic concentration against P388 leukemia cell. In kind it is functional. The conditions noted are these: Mus musculus, read-out: ID50 (the source's name).
The test system of assay [11] is P388. In words: The influence (50 uM) on Guanine nucleotide pools of Natural P388 resistant cell lines measured as conc. of GMP. In kind it is functional, Mus musculus. Put shortly:
as §1

The target in assay [12] is Inosine-5'-monophosphate dehydrogenase 2 (Mus musculus, UniProt P24547). In words: Compound was tested for inhibitory activity against Inosine-5'-monophosphate dehydrogenase, the type of inhibition in not competitive. Put shortly:
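Partially purified IMP dehydrogenase; kinetics run at 3 inhibitor concentrations against 6 levels of substrate NAD or IMP (0.25, 0.5, 1, 2, 4 and 6 × Km). Inhibition type judged from these kinetics.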

Assay [13] has as its system P388. The assay can be described thus: The influence (50 uM) on Guanine nucleotide pools of Natural P388 resistant cell lines measured as conc. of GTP. The assay is classed as functional, Mus musculus. Put shortly:
as §1

Assay [14] deals with P388. In words: The influence (100 uM) on Guanine nucleotide pools of Natural P388 resistant cell lines measured as conc. of GMP. The assay is classed as functional, Mus musculus. In outline: as §1
For assay [15], the system named is P388. In words: The influence (2.5 uM) on Guanine nucleotide pools of Natural P388 resistant cell lines measured as conc. of GMP. In kind it is functional, Mus musculus. In outline: as §1
Assay [16] deals with P388. The assay can be described thus: The influence (5 uM) on Guanine nucleotide pools of Natural P388 sensitive cell lines measured as conc. of GDP. In kind it is functional, Mus musculus. In outline: as §1
For assay [17], the system named is P388. In words: The influence (2.5 uM) on Guanine nucleotide pools of Natural P388 sensitive cell lines measured as conc. of GDP. The assay is classed as functional, Mus musculus. Put shortly:
as §1

The test system of assay [18] is P388. The assay can be described thus: The influence (2.5 uM) on Guanine nucleotide pools of Natural P388 resistant cell lines measured as conc. of GDP. In kind it is functional, Mus musculus. Put shortly:
as §1

Assay [19] has as its system P388. In words: The influence (5000 uM) on Guanine nucleotide pools of Natural P388 resistant cell lines measured as conc. of GTP. In kind it is functional, Mus musculus. In outline: as §1
The test system of assay [20] is P388. In words: The influence (2.5 uM) on Guanine nucleotide pools of Natural P388 sensitive cell lines measured as conc. of GMP. In kind it is functional, Mus musculus. In outline: as §1
The subject of assay [21] is P388. The assay can be described thus: The influence (2.5 uM) on Guanine nucleotide pools of Natural P388 resistant cell lines measured as conc. of GTP. The assay is classed as functional, Mus musculus. Put shortly:
as §1

Assay [22] concerns P388. The assay can be described thus: The influence (5 uM) on Guanine nucleotide pools of Natural P388 sensitive cell lines measured as conc. of GTP. In kind it is functional, Mus musculus. Put shortly:
as §1

Assay [23] concerns P388. The assay can be described thus: The influence (2.5 uM) on Guanine nucleotide pools of Natural P388 sensitive cell lines measured as conc. of GTP. The assay is classed as functional, Mus musculus. In outline: as §1
Assay [24] relates to P388. The assay can be described thus: The influence (5000 uM) on Guanine nucleotide pools of Natural P388 resistant cell lines measured as conc. of GDP. The assay is classed as functional, Mus musculus. In outline:
as §1

Assay [25] concerns P388. In words: The influence (5 uM) on Guanine nucleotide pools of Natural P388 sensitive cell lines measured as conc. of GMP. In kind it is functional, Mus musculus. In outline: as §1
For assay [26], the system named is P388. In words: The influence (5000 uM) on Guanine nucleotide pools of Natural P388 resistant cell lines measured as conc. of GMP. In kind it is functional, Mus musculus. Put shortly: as §1

Inosine-5'-monophosphate dehydrogenase 2, sequence (P24547 whole entry): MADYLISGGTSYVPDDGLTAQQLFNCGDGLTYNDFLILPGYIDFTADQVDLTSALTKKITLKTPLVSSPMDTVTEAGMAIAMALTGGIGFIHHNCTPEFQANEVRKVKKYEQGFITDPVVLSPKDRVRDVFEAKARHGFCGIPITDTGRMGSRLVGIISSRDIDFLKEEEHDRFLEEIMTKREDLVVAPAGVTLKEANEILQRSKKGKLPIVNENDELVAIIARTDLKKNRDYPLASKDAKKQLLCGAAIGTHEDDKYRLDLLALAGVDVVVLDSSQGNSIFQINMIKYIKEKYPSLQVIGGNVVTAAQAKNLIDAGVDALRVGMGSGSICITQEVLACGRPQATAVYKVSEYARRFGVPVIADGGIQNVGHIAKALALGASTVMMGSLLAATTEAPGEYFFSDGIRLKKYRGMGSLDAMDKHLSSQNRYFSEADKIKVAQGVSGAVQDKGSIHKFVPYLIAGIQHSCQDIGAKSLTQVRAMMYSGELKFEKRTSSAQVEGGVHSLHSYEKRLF

Consider `NC(=O)c1csc([C@@H]2O[C@H](COP(=O)(O)CP(=O)(O)OC[C@@H]3O[C@H](n4cnc5c(N)ncnc54)[C@@H](O)[C@H]3O)[C@@H](O)[C@H]2O)n1`, for which the Control with P388 [1] was 24%; in the assay with P388 [2] it was 39%; in the assay with P388 [3], 19%; in the assay with P388 [4] it was 6%; in the assay on P388 [5] it was 8%; with P388 [6] it was 24%. Moreover, the Control was 14% with P388 [7]; 34% with P388 [8]; 24% in the assay with P388 [9]; 3% in the assay with P388 [11]; 5% with P388 [13]; 3% in the assay with P388 [14]. Also, the hydrolysis relative to TAD in the assay listed under Mus musculus and in the assay with snake was 0% each time. Further, the IC50 with P388 [10] was 45 µM. Besides, the affinity in assay [12] corresponds to a Ki of 0.23 µM.
Take `NC(=O)c1csc([C@H]2O[C@@H](COP(=O)(O)OP(=O)(O)OC[C@H]3O[C@@H](n4cnc5c(N)ncnc54)[C@H](O)[C@@H]3O)[C@H](O)[C@@H]2O)n1`: the hydrolysis relative to TAD in the assay filed under Mus musculus and in the assay with snake was 100% in each case. In the assay on P388 [10], the IC50 was 2.1 µM. Further, in [12], affinity was put at a Ki of 0.24 µM.
Turning to `NC(=O)c1csc([C@@H]2O[C@H](CO)[C@@H](O)[C@H]2O)n1` [TIAZOFURIN], the Control in the assay on P388 [15] is 98%; with P388 [16], 36%; in the assay on P388 [17], 41%; in the assay with P388 [18], 88%; in the assay on P388 [19] it was 52%; with P388 [20] it was 12%. The Control came out at 111% in the assay on P388 [21]; 34% in the assay on P388 [22]; 51% with P388 [23]; 74% in the assay on P388 [24]; 8% with P388 [25]; 0% in the assay on P388 [26].
Regarding `NC(=O)c1csc([C@@H]2O[C@H](CCP(=O)(O)OP(=O)(O)OC[C@H]3O[C@@H](n4cnc5c(N)ncnc54)[C@H](O)[C@@H]3O)[C@@H](O)[C@H]2O)n1`, the hydrolysis relative to TAD was 10.4% in the assay listed under Mus musculus and 27.2% in the assay on snake. Also, in the assay with P388 [10], the IC50 turned out to be 100 µM. Also, in [12], the Ki (usually a measure of affinity in units of concentration, obtained from inhibition or displacement) came to 1.97 µM.
As to `NC(=O)c1csc([C@@H]2O[C@H](COP(=O)(O)OP(=O)(O)CC[C@H]3O[C@@H](n4cnc5c(N)ncnc54)[C@H](O)[C@@H]3O)[C@@H](O)[C@H]2O)n1`, the hydrolysis relative to TAD in the assay listed under Mus musculus stood at 13%; with snake, 37.6%. In addition, the IC50 in the assay with P388 [10] stood at 2.8 µM.
